The values below come from ChEMBL document CHEMBL1833899, “Targeting hypoxic tumor cell viability with carbohydrate-based carbonic anhydrase IX and XII inhibitors” (J Med Chem, 2011).

Series [1] relates to LS174T. Description: Reduction in CA9 mRNA level in human LS 174T cells expressing shca9 and tetracyclin repressor under normoxia condition at 60 uM after 48 hrs by Western blot analysis. The class given is functional, cell-based.
The nature of series [2]: Cytotoxicity against CA9-deficient chinese hamster PS120 cells assessed as cell viability at 100 uM and pH 7.5 after 24 hrs by giemsa staining. The class given is cell-based, Cricetulus griseus. The conditions noted are these: ps120, pH 7.5, 24 h. The method, boiled down: (§1)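 PS120-pev fibroblasts (CCL39-derived, no CA IX) attached, then held 24 h in HCO3−-free DMEM with 30 mM HEPES at pHo 7.5, 10% dialyzed serum, 0.1 mM hypoxanthine and 0.1 mM uridine triphosphate, in CO2/HCO3−-free atmosphere, with compound or DMSO. Then returned to regular medium under 5% CO2 for 7 days; Giemsa staining; scored viable or not viable.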

The subject of series [3] is LS174T. Description: Reduction in CA9 mRNA level in human LS 174T cells expressing shca9 and tetracyclin repressor under hypoxia condition at 60 uM after 48 hrs by Western blot analysis. The series is classed as functional, cell-based. In general terms: Immunoblotting shows a protein as a band on a membrane.
The nature of series [4]: Antiproliferative activity against human LS 174T cells expressing shca9 under hypoxia condition at 60 uM after 3 days by cell counting technique relative to control. The series is classed as functional, LS174T. Put shortly:
(§2)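 LS174Tr colon carcinoma cells carrying Tet-inducible ca9 shRNA plus nontarget (ctl) or constitutive ca12 shRNA. Tet (1 µg/ml) added 4 days before assay for ca12-silenced cells. 6 x 10^4 cells seeded; 24 h later moved to hypoxia (1% O2) with or without inhibitor (DMSO control). Cells detached and Coulter-counted every 24 h for 3 days; proliferation index = daily count / count at 24 h post-seeding.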

A short description of series [5]: Cytotoxicity against CA9-deficient chinese hamster PS120 cells assessed as cell viability at 60 uM and pH 7.5 after 24 hrs by giemsa staining. The class given is cell-based, Cricetulus griseus. The following applies: ps120, pH 7.5, 24 h. Put shortly: as §1
Series [6] is described as follows: Antiproliferative activity against ca9/ca12 double silenced human LS 174T cells under hypoxia assessed as decrease in cell proliferation at 60 uM after 3 days by cell counting technique relative to control. The series is classed as functional, LS174T. Set-up: scale not given: the % may be the effect or the level left. Put shortly: as §2
Series [7] is described as follows: Cytotoxicity against CA9-deficient chinese hamster PS120 cells assessed as cell viability at 300 uM and pH 7.5 after 24 hrs by giemsa staining. The following applies: ps120, pH 7.5, 24 h. The class given is cell-based, Cricetulus griseus. The method, boiled down: as §1
Series [8] deals with T1, Carbonic anhydrase 9 (Homo sapiens, UniProt Q16790). The following applies: PS120, at 60 µM.
Series [9] has as its target T1, Carbonic anhydrase 9.
For series [10], the system named is LS174T. Briefly: Reduction in CA9 protein level in human LS 174T cells expressing shca9 and tetracyclin repressor under normoxia condition at 60 uM after 48 hrs by Western blot analysis. The series is classed as functional, cell-based. Put shortly: (§3)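 Stable LS-shca9/ctl cells kept without Tet for 4 days, then placed in normoxia (21% O2) or hypoxia (1% O2) for 48 h with or without 60 µM compound. Whole-cell SDS lysates (40 µg protein) run on 7.5% SDS-PAGE and immunoblotted with M75 anti-CA IX; Hsp90 as loading control; HRP secondary with ECL detection.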

Series [11] concerns LS174T. Briefly: Reduction in CA9 level in human LS 174T cells expressing shca9 and tetracyclin repressor under hypoxia condition at 60 uM after 48 hrs by Western blot analysis. The class given is functional, cell-based. The method, boiled down: as §3
The nature of series [12]: Cytotoxicity against CA9-deficient chinese hamster PS120 cells assessed as cell viability at 30 uM and pH 7.5 after 24 hrs by giemsa staining. The series is classed as cell-based, Cricetulus griseus. The following applies: ps120, pH 7.5, 24 h. The method, boiled down:
as §1

Calls of active or inactive are those of the source. No cut-off for these calls is given here.

As for `CC(=O)OC[C@H]1O[C@@H](SCc2nnn(-c3ccc(S(N)(=O)=O)cc3)c2I)[C@H](OC(C)=O)[C@@H](OC(C)=O)[C@@H]1OC(C)=O`, the result with LS174T [1], with LS174T [3], in the series on LS174T [10] and with LS174T [11] was Active. Moreover, the Activity entry is listed as “Toxic” in [2]; 60% in [4]; “Non-toxic” in [5]; 16% in series [6]; “Toxic” in [7]; “Non-toxic” in series [12]. The inhibition result on Carbonic anhydrase 9 [8] was “Active”. In addition, affinity on Carbonic anhydrase 9 [9] was put at a Ki of 6.2 nM.
`CC(=O)OC[C@H]1O[C@@H](S(=O)(=O)Cc2cn(-c3ccc(S(N)(=O)=O)cc3)nn2)[C@H](OC(C)=O)[C@@H](OC(C)=O)[C@@H]1O[C@H]1O[C@H](COC(C)=O)[C@@H](OC(C)=O)[C@H](OC(C)=O)[C@H]1OC(C)=O` registered a Ki at Carbonic anhydrase 9 [9] of 61.9 nM.
Molecule `NS(=O)(=O)c1ccc(-n2nnc(CS(=O)(=O)[C@@H]3O[C@H](CO)[C@H](O)[C@H](O)[C@H]3O)c2I)cc1` yielded a Ki at Carbonic anhydrase 9 [9] of 89 nM.
On to `CC(=O)OC[C@H]1O[C@@H](S(=O)(=O)Cc2cn(-c3ccc(S(N)(=O)=O)cc3)nn2)[C@H](OC(C)=O)[C@@H](OC(C)=O)[C@@H]1OC(C)=O`, for which the Activity result in [2], in series [5], in series [7] and in series [12] was “Non-toxic” in each case.
For the molecule `NS(=O)(=O)c1ccc(-n2cc(CS(=O)(=O)[C@@H]3O[C@H](CO)[C@@H](O[C@H]4O[C@H](CO)[C@@H](O)[C@H](O)[C@H]4O)[C@H](O)[C@H]3O)nn2)cc1`, the Ki at Carbonic anhydrase 9 [9] turned out to be 71.2 nM.
For `NS(=O)(=O)c1ccc(-n2nnc(CS[C@@H]3O[C@H](CO)[C@H](O)[C@H](O)[C@H]3O)c2I)cc1`, the Ki on Carbonic anhydrase 9 [9] was 7.3 nM.
Consider `NS(=O)(=O)c1ccc(-n2cc(CS(=O)(=O)[C@@H]3O[C@H](CO)[C@@H](O)[C@H](O)[C@H]3O)nn2)cc1`, for which the Activity entry in series [2], in series [5], in series [7] and in series [12] was “Non-toxic” each time.
Turning to `CC(=O)OC[C@H]1O[C@@H](S(=O)(=O)Cc2nnn(-c3ccc(S(N)(=O)=O)cc3)c2I)[C@H](OC(C)=O)[C@@H](OC(C)=O)[C@@H]1OC(C)=O`, the Activity result in series [2] is “Toxic”; in series [5], “Toxic”; in series [7], “Toxic”; in series [12] it was “Non-toxic”. Moreover, the Ki at Carbonic anhydrase 9 [9] amounted to 71 nM.
For the molecule `CC(=O)OC[C@H]1O[C@@H](SCc2nnn(-c3ccc(S(N)(=O)=O)cc3)c2I)[C@H](OC(C)=O)[C@@H](OC(C)=O)[C@H]1OC(C)=O`, the Ki on Carbonic anhydrase 9 [9] amounted to 95 nM.
As to `CC(=O)OC[C@H]1O[C@@H](SCc2cn(-c3ccc(S(N)(=O)=O)cc3)nn2)[C@H](OC(C)=O)[C@@H](OC(C)=O)[C@@H]1OC(C)=O`, the Activity entry in [2], in series [5] and in series [12] was “Non-toxic” in each case.
`NS(=O)(=O)c1ccc(-n2nnc(CS[C@@H]3O[C@H](CO)[C@@H](O)[C@H](O)[C@H]3O)c2I)cc1`: the Activity entry in series [2], in series [5], in series [7] and in [12] was “Non-toxic” each time. In addition, on Carbonic anhydrase 9 [9], the Ki was found to be 6.5 nM.
`CC(=O)OC[C@H]1O[C@@H](SCc2nnn(-c3ccc(S(N)(=O)=O)cc3)c2C#CCO)[C@H](OC(C)=O)[C@@H](OC(C)=O)[C@H]1OC(C)=O` returned a Ki on Carbonic anhydrase 9 [9] of 91 nM.
On Carbonic anhydrase 9 [9], `CC(=O)OC[C@H]1O[C@@H](S(=O)(=O)Cc2nnn(-c3ccc(S(N)(=O)=O)cc3)c2I)[C@H](OC(C)=O)[C@@H](OC(C)=O)[C@H]1OC(C)=O` had a Ki of 97 nM.
Regarding `CC(=O)Nc1nnc(S(N)(=O)=O)s1` [ACETAZOLAMIDE], the Activity entry is on record as “Non-toxic” in series [2], “Non-toxic” in [5], “Toxic” in series [7] and “Non-toxic” in series [12].
For the molecule `NS(=O)(=O)c1ccc(-n2nnc(CS(=O)(=O)[C@@H]3O[C@H](CO)[C@@H](O)[C@H](O)[C@H]3O)c2I)cc1`, the Activity entry is listed as “Non-toxic” in [2], “Non-toxic” in series [5], “Toxic” in series [7] and “Non-toxic” in series [12]. On Carbonic anhydrase 9 [9], this molecule had a Ki of 61 nM.
For the molecule `NS(=O)(=O)c1ccc(-n2nnc(CS(=O)(=O)[C@@H]3O[C@H](CO)[C@@H](O[C@H]4O[C@H](CO)[C@@H](O)[C@H](O)[C@H]4O)[C@H](O)[C@H]3O)c2I)cc1`, the Ki on Carbonic anhydrase 9 [9] was 68 nM.
With `NS(=O)(=O)c1ccc(-n2cc(CS[C@@H]3O[C@H](CO)[C@@H](O)[C@H](O)[C@H]3O)nn2)cc1`, the Activity entry in [2], in series [5], in [7] and in series [12] was “Non-toxic” each time.
`CC(=O)OC[C@H]1O[C@@H](S(=O)(=O)Cc2nnn(-c3ccc(S(N)(=O)=O)cc3)c2I)[C@H](OC(C)=O)[C@@H](OC(C)=O)[C@@H]1O[C@H]1O[C@H](COC(C)=O)[C@@H](OC(C)=O)[C@H](OC(C)=O)[C@H]1OC(C)=O` showed a Ki at Carbonic anhydrase 9 [9] of 99.6 nM.

As a reminder, the Ki is a dissociation constant, usually derived from enzyme kinetics or from competition with a known ligand.
